Source: article PMC5431288 (European journal of medicinal chemistry, 2016)

Key:
Jurkat cells [1] = assay: Annexin-V/PI apoptosis assay, Jurkat; type: cell-based, human; settings: 24 or 48 h
Method in brief: (§1)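 Human lines: HeLa grown in DMEM and Jurkat in RPMI-1640, each with 10% FBS, penicillin G and streptomycin. Cells exposed to test compound at several concentrations for 24 or 48 h, harvested and double-stained with annexin-V-FITC and PI. Surface phosphatidylserine read by flow cytometry, giving live, early apoptotic, late apoptotic and necrotic fractions. Mean ± SEM of three independent experiments.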

Jurkat cells [2] = assay: Flow cytometric cell cycle analysis, Jurkat; type: cell-based, human; settings: 24 h, different concentrations
Method in brief: (§2)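 5 × 10⁵ HeLa (DMEM) or Jurkat (RPMI-1640) cells, both with 10% FBS, were treated with a range of test compound concentrations for 24 h. Cells were then collected and fixed in ice-cold 70% ethanol, lysed in buffer with RNase A and 0.1% Triton X-100, and PI-stained. DNA content was read by flow cytometry and histograms analysed for phase percentages. Mean of two independent experiments.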

[3] = tested on: panel of 11 human tumor cell lines; assay: MTT antiproliferative assay, whole panel; type: cell-based; settings: read-out: GI50 values across the panel
Method in brief: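 Leukemia lines grown in RPMI-1640 and adherent carcinoma lines in DMEM, each with 10% FBS plus penicillin/streptomycin. Seeded at 8 × 10³ cells/well and settled 18 h at 37 °C, 5% CO₂. Medium was then replaced with fresh medium holding graded compound concentrations from 10 mM DMSO stocks, in triplicate, for 72 h. Viability by MTT; GI50 is the concentration inhibiting proliferation by 50%.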

Jurkat cells [4] = assay: ROS production; type: cell-based, human; settings: 24 or 48 h
Method in brief: (§3)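 HeLa or Jurkat cells were treated with test compound for 24 or 48 h, then loaded with H₂-DCFDA, which ROS oxidise to fluorescent DCF. Fluorescence was measured by flow cytometry. Mean ± SEM of three independent experiments.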

Jurkat cells [5] = assay: Mitochondrial membrane potential; type: cell-based, human; settings: 24 or 48 h
HeLa cells [6] = assay: Flow cytometric cell cycle analysis, HeLa; type: cell-based, human; settings: 24 h, different concentrations
Method in brief: as §2

HeLa cells [7] = assay: ROS production; type: cell-based, human; settings: 24 or 48 h
Method in brief: as §3

HeLa cells [8] = assay: Mitochondrial membrane potential; type: cell-based, human; settings: 24 or 48 h
[9] = Metabolic stability in human liver microsomes; type: in vitro ADME; settings: 10 μM
Method in brief: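 Pooled mixed-gender human liver microsomes (1.0 mg/mL) in 0.1 M KH₂PO₄, pH 7.4, with 10 μM final compound, with or without 1 mM NADPH; buffer-only controls. Microsomes added after 3-min equilibration at 37 °C. Stopped at 0, 15, 30 or 60 min with ice-cold acetonitrile, then centrifuged. Supernatants analysed by C18 HPLC with fluorescence detection (ex 344/em 493 nm). Percent remaining from peak area versus 0 min; mean ± SD, n = 3–4.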

HeLa cells [10] = assay: Annexin-V/PI apoptosis assay, HeLa; type: cell-based, human; settings: 24 or 48 h
Method in brief: as §1

tubulin = settings: cited from earlier work
bovine brain tubulin = bovine brain tubulin (Bos taurus, UniProt P81947+Q6B856); settings: read-out: tubulin assembly IC50; cited from earlier work
Sequence of bovine brain tubulin (Q6B856 whole entry): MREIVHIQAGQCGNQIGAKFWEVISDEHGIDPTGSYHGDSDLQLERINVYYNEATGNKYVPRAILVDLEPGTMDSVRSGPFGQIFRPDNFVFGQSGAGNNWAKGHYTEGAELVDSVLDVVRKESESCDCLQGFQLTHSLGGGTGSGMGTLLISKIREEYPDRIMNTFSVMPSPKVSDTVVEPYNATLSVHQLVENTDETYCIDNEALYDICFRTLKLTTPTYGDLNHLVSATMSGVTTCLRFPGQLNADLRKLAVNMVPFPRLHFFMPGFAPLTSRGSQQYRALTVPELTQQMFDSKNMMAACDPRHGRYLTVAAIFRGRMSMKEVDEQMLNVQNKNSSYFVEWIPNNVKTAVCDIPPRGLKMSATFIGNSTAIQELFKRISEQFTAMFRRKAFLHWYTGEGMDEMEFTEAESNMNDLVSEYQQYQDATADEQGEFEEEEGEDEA
Sequence of bovine brain tubulin (P81947 whole entry): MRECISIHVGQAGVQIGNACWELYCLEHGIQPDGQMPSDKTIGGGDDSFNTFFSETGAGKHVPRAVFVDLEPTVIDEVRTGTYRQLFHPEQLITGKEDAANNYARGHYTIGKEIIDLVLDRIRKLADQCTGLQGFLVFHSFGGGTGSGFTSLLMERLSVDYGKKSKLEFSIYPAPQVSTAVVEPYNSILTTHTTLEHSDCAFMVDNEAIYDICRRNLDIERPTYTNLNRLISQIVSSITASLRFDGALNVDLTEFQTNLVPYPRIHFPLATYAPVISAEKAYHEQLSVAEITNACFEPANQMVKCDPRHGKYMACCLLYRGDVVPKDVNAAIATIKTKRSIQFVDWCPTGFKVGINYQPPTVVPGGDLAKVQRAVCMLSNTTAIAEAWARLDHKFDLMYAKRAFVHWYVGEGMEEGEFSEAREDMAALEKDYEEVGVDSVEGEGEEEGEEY

A549 cell line = settings: cited from earlier work

Q: What does the source list for `O=C(c1ccccc1)n1ccc2c3c(=O)cc(-c4ccccc4)[nH]c3ccc21` [Compound 4a, 3-Benzoyl-7-phenyl-6H-pyrrolo[3,2-f]quinolin-9-one]?
A: induction of apoptosis (annexin-V/PI) (Jurkat cells [1]): significant time- and concentration-dependent increase of apoptotic cells; effect on cell cycle progression (Jurkat cells [2]): significant G2/M arrest in a concentration-dependent manner; GI50 [3]: 0.0001 to 0.01 µM; ROS production (H2-DCFDA) (Jurkat cells [4]): induced the production of large amounts of ROS; cells with low mitochondrial transmembrane potential (JC-1) (Jurkat cells [5]): marked increase in the percentage of cells with low Δϕmt; effect on cell cycle progression (HeLa cells [6]): significant G2/M arrest in a concentration-dependent manner; ROS production (H2-DCFDA) (HeLa cells [7]): induced the production of large amounts of ROS; cells with low mitochondrial transmembrane potential (JC-1) (HeLa cells [8]): marked increase in the percentage of cells with low Δϕmt; influence of NADPH on compound disappearance ([9]; HLMs 1 mg/mL, with or without 1 mM NADPH): not influenced by the presence of NADPH; compound remaining ([9]; human liver microsomes 1 mg/mL, 60 min, 37 °C): more than 60%; induction of apoptosis (annexin-V/PI) (HeLa cells [10]): significant time- and concentration-dependent increase of apoptotic cells

Q: What does the source list for `CS(=O)(=O)n1ccc2c3c(=O)cc(-c4ccccc4)[nH]c3ccc21` [Compound 4b, 3-Methanesulfonyl-7-phenyl-6H-pyrrolo[3,2-f]quinolin-9-one]?
A: induction of apoptosis (annexin-V/PI) (Jurkat cells [1]): significant time- and concentration-dependent increase of apoptotic cells; ROS production (H2-DCFDA) (Jurkat cells [4]): induced the production of large amounts of ROS; cells with low mitochondrial transmembrane potential (JC-1) (Jurkat cells [5]): marked increase in the percentage of cells with low Δϕmt; ROS production (H2-DCFDA) (HeLa cells [7]): induced the production of large amounts of ROS; cells with low mitochondrial transmembrane potential (JC-1) (HeLa cells [8]): marked increase in the percentage of cells with low Δϕmt; induction of apoptosis (annexin-V/PI) (HeLa cells [10]): significant time- and concentration-dependent increase of apoptotic cells

Q: With `O=C(c1ccccc1)N1CCc2c1ccc1[nH]c(-c3ccccc3)cc(=O)c21` [Compound 7a, 3-benzoyl-1,2-dihydro-7-phenyl-6H-pyrrolo[3,2-f]quinolin-9-one] as the compound, how does the GI50 [3] read?
A: Its GI50 is 0.25 to 2.65 µM.

Q: Which GI50 [3] does the source give for `CS(=O)(=O)N1CCc2cc3[nH]c(-c4ccccc4)cc(=O)c3cc21` [Compound 8b, 1N-methanesulfonyl-2,3-dihydro-6-phenyl-5H-pyrrolo [2,3-g]quinolin-8-one] here?
A: The GI50 was greater than 10 µM.

Q: For `O=c1cc(-c2ccccc2)[nH]c2ccc3c(ccn3CC3CC3)c12` [Compound 10], which “inhibition of colchicine binding” value (tubulin) is on record?
A: Its value is 83%.

Q: And the IC50 (bovine brain tubulin)?
A: Its IC50 is 0.9 µM.

Q: What about the induction of autophagy (A549 cell line) of the same compound?
A: The induction of autophagy was “induce autophagy”.
